From ChEMBL document CHEMBL1124106, “Synthesis of diethylenetriaminepentaacetic acid conjugated inulin and utility for cellular uptake of liposomes” (J Med Chem, 1988)
Several values for one entry are separate records, joined by “and”; a condition that tells them apart may be missing. Identical values can stand only once.

How the values were obtained:
Mus musculus [1] = experiment: Biodistribution in mice blood, after 24 hr of intravenous administration of 1-2 ug of compound (entrapped in bovine brain sphingomyelin/ cholesterol multilamellar vehicles); type: ADME, organism-based; settings: in vivo
Outline: (§1)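 BALB/c mice (about 25 g), 3–5 per group, given 50–100 μL tail-vein injection of 111In-labeled conjugate entrapped in SM/CH (2:1 mol/mol) multilamellar vesicles, approx. 100 000 cpm; dose 1–2 μg phospholipid/g body weight. Killed by cervical dislocation at set times; blood, cumulative excretion and rinsed, blotted, weighed tissues γ-counted, blood background subtracted. Result is % injected dose ± SD.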

Mus musculus [2] = experiment: Biodistribution in mice lung, after 1 hr of intravenous administration of 1-2 ug of compound (entrapped in bovine brain sphingomyelin/ cholesterol multilamellar vehicles); type: ADME, organism-based; settings: in vivo; outline: as §1
Mus musculus [3] = experiment: Biodistribution of compound in mice carcass after 1 hr of intravenous injection; type: ADME, organism-based; settings: in vivo
Outline: (§2)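 BALB/c mice (about 25 g), n = 4. Free ¹¹¹In- or ⁶⁷Ga-labeled compound (50–100 μL, about 100 000 cpm) was injected into a tail vein. Mice were held in separate cages and killed by cervical dislocation, with blood and cumulative excreta collected. Tissues were rinsed, blotted, weighed and γ-counted, with blood background subtracted (blood volume 8.0%). Values are % injected dose ± SD.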

Mus musculus [4] = experiment: Biodistribution in mice stomach, after 1 hr of intravenous administration of 1-2 ug of compound (entrapped in bovine brain sphingomyelin/ cholesterol multilamellar vehicles); type: ADME, organism-based; settings: in vivo; outline: as §1
Mus musculus [5] = experiment: Biodistribution in mice carcass, after 1 hr of intravenous administration of 1-2 ug ofcompound (entrapped in bovine brain sphingomyelin/ cholesterol multilamellar vehicles); type: ADME, organism-based; settings: in vivo; outline: as §1
Mus musculus [6] = experiment: Biodistribution in mice stomach, after 12 hr of intravenous administration of 1-2 ug of compound (entrapped in bovine brain sphingomyelin/ cholesterol multilamellar vehicles); type: ADME, organism-based; settings: in vivo
Outline: (§3)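 BALB/c mice (about 25 g), groups of 2–5. Compound ¹¹¹In-loaded into SM/CH (2:1, mol/mol) multilamellar vesicles, given as a single tail-vein injection. Lipid dose was 1–2 μg phospholipid/g body weight, in 50–100 μL carrying about 100 000 cpm. Mice were killed by cervical dislocation. Organs were rinsed, blotted, weighed and γ-counted, with blood background subtracted. Values are % injected dose ± SD.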

Mus musculus [7] = experiment: (§4) Biodistribution of compound in mice excretion after 1 hr of intravenous injection; type: ADME, organism-based; settings: in vivo, 1 h; outline: as §2
[8] = as §4; type: ADME, organism-based; settings: mouse, excretion (excreta, not specified further), read-out: ID; outline: as §2
Mus musculus [9] = experiment: Biodistribution in mice tail, after 24 hr of intravenous administration of 1-2 ug of compound (entrapped in bovine brain sphingomyelin/ cholesterol multilamellar vehicles); type: ADME, organism-based; settings: in vivo; outline: as §3
Mus musculus [10] = experiment: Biodistribution in mice fat, after 24 hr of intravenous administration of 1-2 ug of compound (entrapped in bovine brain sphingomyelin/ cholesterol multilamellar vehicles); type: ADME, organism-based; settings: in vivo; outline: as §1
Mus musculus [11] = experiment: Biodistribution in mice kidneys, after 24 hr of intravenous administration of 1-2 ug of compound (entrapped in bovine brain sphingomyelin/ cholesterol multilamellar vehicles); type: ADME, organism-based, Kidney; settings: in vivo; outline: as §1
Mus musculus [12] = experiment: Biodistribution of compound in mice tail after 0.17 hr of intravenous injection; type: ADME, organism-based; settings: in vivo; outline: as §2
Mus musculus [13] = experiment: Biodistribution in mice spleen, after 12 hr of intravenous administration of 1-2 ug of compound (entrapped in bovine brain sphingomyelin/ cholesterol multilamellar vehicles); type: ADME, organism-based; settings: in vivo; outline: as §1
Mus musculus [14] = experiment: Biodistribution in mice lung, after 12 hr of intravenous administration of 1-2 ug ofcompound (entrapped in bovine brain sphingomyelin/ cholesterol multilamellar vehicles); type: ADME, organism-based; settings: in vivo; outline: as §1
Mus musculus [15] = experiment: Biodistribution in mice heart, after 12 hr of intravenous administration of compound (entrapped in bovine brain sphingomyelin/ cholesterol multilamellar vehicles); type: ADME, organism-based; settings: in vivo; outline: as §1
Mus musculus [16] = experiment: Biodistribution in mice lung, after 48 hr of intravenous administration of 1-2 ug of compound (entrapped in bovine brain sphingomyelin/ cholesterol multilamellar vehicles); type: ADME, organism-based; settings: in vivo; outline: as §1
Mus musculus [17] = experiment: Biodistribution of compound in mice intestine after 0.17 hr of intravenous injection; type: ADME, organism-based; settings: in vivo; outline: as §2
Mus musculus [18] = experiment: Biodistribution of compound in mice blood after 21 hr of intravenous injection; type: ADME, organism-based; settings: in vivo; outline: as §2
Mus musculus [19] = experiment: Biodistribution in mice stomach, after 24 hr of intravenous administration of 1-2 ug of ofcompound (entrapped in bovine brain sphingomyelin/ cholesterol multilamellar vehicles); type: ADME, organism-based; settings: in vivo; outline: as §3
Mus musculus [20] = experiment: Biodistribution in mice heart, after 48 hr of intravenous administration of 1-2 ug of compound (entrapped in bovine brain sphingomyelin/ cholesterol multilamellar vehicles); type: ADME, organism-based; settings: in vivo; outline: as §1
Mus musculus [21] = experiment: Biodistribution in mice intestine, after 12 hr of intravenous administration of 1-2 ug of compound (entrapped in bovine brain sphingomyelin/ cholesterol multilamellar vehicles); type: ADME, organism-based; settings: in vivo; outline: as §1
Mus musculus [22] = experiment: Biodistribution in mice stomach, after 48 hr of intravenous administration of 1-2 ug of compound (entrapped in bovine brain sphingomyelin/ cholesterol multilamellar vehicles); type: ADME, organism-based; settings: in vivo; outline: as §3
Mus musculus [23] = experiment: Biodistribution in mice carcass, after 48 hr of intravenous administrating 1-2 ug of compound (entrapped in bovine brain sphingomyelin/ cholesterol multilamellar vehicles); type: ADME, organism-based; settings: in vivo; outline: as §1
Mus musculus [24] = experiment: Biodistribution of compound in mice skin after 0.17 hr of intravenous injection; type: ADME, organism-based, Zone of skin; settings: in vivo; outline: as §2
Mus musculus [25] = experiment: Biodistribution in mice spleen, after 48 hr of intravenous administration of 1-2 ug of compound (entrapped in bovine brain sphingomyelin/ cholesterol multilamellar vehicles); type: ADME, organism-based; settings: in vivo; outline: as §1
Mus musculus [26] = experiment: Biodistribution of compound in mice blood after 0.17 hr of intravenous injection; type: ADME, organism-based; settings: in vivo; outline: as §2
Mus musculus [27] = experiment: Biodistribution in mice blood, after 48 hr of intravenous administration of 1-2 ug of compound (entrapped in bovine brain sphingomyelin/ cholesterol multilamellar vehicles); type: ADME, organism-based; settings: in vivo; outline: as §1
Mus musculus [28] = experiment: Biodistribution in mice skin, after 24 hr of intravenous aadministration of 1-2 ug of compound (entrapped in bovine brain sphingomyelin/ cholesterol multilamellar vehicles); type: ADME, organism-based, Zone of skin; settings: in vivo; outline: as §1
[29] = Biodistribution in mice excretion, after 1 hr of intravenous administration of 1-2 ug of compound (entrapped in bovine brain sphingomyelin/ cholesterol multilamellar vehicles); type: ADME, organism-based; settings: mouse, excretion (excreta, not specified further), read-out: ID; outline: as §1
Mus musculus [30] = experiment: Biodistribution of compound in mice intestine after 21 hr of intravenous injection; type: ADME, organism-based; settings: in vivo; outline: as §2
Mus musculus [31] = experiment: Biodistribution in mice leg muscle, after 1 hr of intravenous administration of 1-2 ug ofcompound (entrapped in bovine brain sphingomyelin/ cholesterol multilamellar vehicles); type: ADME, organism-based, Muscle tissue; settings: in vivo; outline: as §1
Mus musculus [32] = experiment: Biodistribution of compound in mice tail after 1 hr of intravenous injection; type: ADME, organism-based; settings: in vivo; outline: as §2
Mus musculus [33] = experiment: Biodistribution in mice carcass, after 24 hr of intravenous administration of 1-2 ug ofcompound (entrapped in bovine brain sphingomyelin/ cholesterol multilamellar vehicles); type: ADME, organism-based; settings: in vivo; outline: as §1
Mus musculus [34] = experiment: Biodistribution in mice fat, after 1 hr of intravenous administration of 1-2 ug ofcompound (entrapped in bovine brain sphingomyelin/ cholesterol multilamellar vehicles); type: ADME, organism-based; settings: in vivo; outline: as §1
Mus musculus [35] = experiment: Biodistribution in mice leg muscle, after 48 hr of intravenous administration of compound (entrapped in bovine brain sphingomyelin/ cholesterol multilamellar vehicles); type: ADME, organism-based, Muscle tissue; settings: in vivo; outline: as §1
Mus musculus [36] = experiment: Biodistribution of compound in mice leg muscle after 1 hr of intravenous injection; type: ADME, organism-based, Muscle tissue; settings: in vivo; outline: as §2
Mus musculus [37] = experiment: Biodistribution in mice carcass, after 12 hr of intravenous administration of 1-2 ug of compound (entrapped in bovine brain sphingomyelin/ cholesterol multilamellar vehicles); type: ADME, organism-based; settings: in vivo; outline: as §1
[38] = Biodistribution in mice excretion, after 48 hr of intravenous administration of 1-2 ug of compound (entrapped in bovine brain sphingomyelin/ cholesterol multilamellar vehicles) at; type: ADME, organism-based; settings: mouse, excretion (excreta, not specified further), read-out: ID; outline: as §1

Compound: NCCNC(=O)CN(CCN(CCN(CC(=O)O)CC(=O)O)CC(=O)O)CC(=O)O
- ID (Mus musculus [1]): 0.4%
- ID (Mus musculus [2]): 0.4%
- ID (Mus musculus [3]): 4.1% and 9.1%
- ID (Mus musculus [4]): 0.8%
- ID (Mus musculus [5]): 4%
- ID (Mus musculus [6]): 0.2%
- ID (Mus musculus [7]): 50%
- dose excreted at 1 h [8]: 50.7%
- ID (Mus musculus [9]): 0.9%
- ID (Mus musculus [10]): 0.4%
- ID (Mus musculus [11]): 0.5%
- ID (Mus musculus [12]): 3.8% and 3.7%
- ID (Mus musculus [13]): 4%
- ID (Mus musculus [14]): 0.1%
- ID (Mus musculus [15]): 0%
- ID (Mus musculus [16]): 0.2%
- ID (Mus musculus [17]): 2.2% and 2.4%
- ID (Mus musculus [18]): 1% and 0.7%
- ID (Mus musculus [19]): 0.1%
- ID (Mus musculus [20]): 0%
- ID (Mus musculus [21]): 1%
- ID (Mus musculus [22]): 0%
- ID (Mus musculus [23]): 1.3%
- ID (Mus musculus [24]): 15.6% and 15.1%
- ID (Mus musculus [25]): 2.9%
- ID (Mus musculus [26]): 21.1% and 20.9%
- ID (Mus musculus [27]): 0.4%
- ID (Mus musculus [28]): 2%
- dose excreted at 1 h [29]: 0%
- ID (Mus musculus [30]): 2.2% and 5.8%
- ID (Mus musculus [31]): 0.3%
- ID (Mus musculus [32]): 2%
- ID (Mus musculus [33]): 2.1%
- ID (Mus musculus [34]): 0.3%
- ID (Mus musculus [35]): 0.3%
- ID (Mus musculus [36]): 0.8% and 1.3%
- ID (Mus musculus [37]): 2%
- dose excreted at 48 h [38]: 0%
